target: T1, Peroxisome proliferator-activated receptor alpha (Homo sapiens, UniProt Q07869); assay: Activity against PPAR alpha in human by FRET assay
T1 sequence (Q07869 whole entry): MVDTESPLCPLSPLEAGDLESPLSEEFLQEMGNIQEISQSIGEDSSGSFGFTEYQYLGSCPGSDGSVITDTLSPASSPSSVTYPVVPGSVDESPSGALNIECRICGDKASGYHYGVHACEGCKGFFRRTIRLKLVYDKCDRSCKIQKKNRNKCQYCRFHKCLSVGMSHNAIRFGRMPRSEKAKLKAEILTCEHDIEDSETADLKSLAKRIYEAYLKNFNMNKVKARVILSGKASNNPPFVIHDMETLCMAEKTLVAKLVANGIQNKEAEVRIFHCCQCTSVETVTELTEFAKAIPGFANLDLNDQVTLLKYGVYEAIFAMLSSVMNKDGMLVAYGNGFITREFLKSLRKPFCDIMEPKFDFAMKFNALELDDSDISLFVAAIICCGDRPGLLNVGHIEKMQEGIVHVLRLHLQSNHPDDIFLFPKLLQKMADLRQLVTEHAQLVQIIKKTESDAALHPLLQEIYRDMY
How it was run: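 Human PPAR-α ligand-binding domain (GST-tagged), incubated with compound, europium-labelled anti-GST antibody, biotinylated CREB-binding protein co-activator and streptavidin-APC. Time-resolved FRET read with excitation at 340 nm and emission at 615 and 640 nm. EC50 taken as the mean of at least three experiments.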

First: CCc1oc(-c2ccccc2)nc1CCOc1ccc2c(c1)CCC2C(CC)C(=O)O (stereo unspecified)
Second: CC[C@H](C(=O)O)[C@H]1CCc2cc(OCCc3nc(-c4ccccc4)oc3C)ccc21
The EC50 of the first is 14-fold higher: 354 nM for the first, 26 nM for the second.

`CCC(C(=O)O)C1CCc2cc(OCCn3nc(-c4ccccc4)c4ccccc4c3=O)ccc21` (stereo unspecified) and `CCC(C(=O)O)C1CCc2cc(OCc3ccc(-c4nc(-c5ccccc5)oc4C)cc3)ccc21` (stereo unspecified) cannot be ordered by EC50: > 10000 nM for the first, > 10000 nM for the second.

First: CC[C@H](C(=O)O)[C@@H]1CCc2cc(OCCc3nc(-c4ccc(F)cc4)oc3C)ccc21
Second: CC[C@@H](C(=O)O)[C@H]1CCc2cc(OCCc3nc(-c4ccc(F)cc4)oc3C)ccc21
The EC50 of the first is 9.2-fold lower: 94 nM for the first, 868 nM for the second. The first is the more potent here.

First: CC[C@H](C(=O)O)[C@H]1CCc2cc(OCCc3nc(-c4ccc(C)cc4)oc3C)ccc21
Second: CCC(C(=O)O)C1CCc2cc(OCCc3nc(-c4ccc(Cl)cc4)oc3C)ccc21 (stereo unspecified)
The EC50 of the first is 1.9-fold lower: 48 nM for the first, 92 nM for the second.

First: CCC(C(=O)O)C1CCc2cc(OCCc3nc(-c4cc5ccccc5s4)oc3C)ccc21 (stereo unspecified)
Second: CC[C@@H](C(=O)O)[C@H]1CCc2cc(OCCc3nc(-c4ccccc4)oc3C)ccc21
The EC50 of the first is lower: 287 nM for the first, > 10000 nM for the second.

Going from `CCC(C(=O)O)C1CCc2cc(OCCc3nc(-c4ccccc4)oc3C)c(Cl)cc21` (stereo unspecified) to `CC[C@@H](C(=O)O)[C@@H]1CCc2cc(OCCc3nc(-c4ccccc4)oc3C)ccc21`, the EC50 rises from 127 nM to 350 nM (2.8-fold). The first is the more potent here.

First: CCC(C(=O)O)C1CCc2cc(OCCc3nc(-c4ccccc4)oc3C)c(-c3ccccc3)cc21 (stereo unspecified)
Second: CCC(C(=O)O)C1CCc2cc(OCCc3nc(-c4ccc(-c5ccccc5)cc4)oc3C)ccc21 (stereo unspecified)
The EC50 of the first is 57-fold lower: 58 nM for the first, 3280 nM for the second.

`CCC(C(=O)O)C1CCc2cc(OCCNC(=O)c3ccccc3)ccc21` (stereo unspecified) and `CCC(C(=O)O)C1CCc2cc(OCCNC(=O)Nc3ccc(C)cc3)ccc21` (stereo unspecified) cannot be ordered by EC50: > 10000 nM for the first, > 10000 nM for the second.

Compared with `CCC(C(=O)O)C1CCc2cc(OCCc3nc(-c4ccccc4)oc3C(C)C)ccc21` (stereo unspecified), `Cc1oc(-c2ccccc2)nc1CCOc1ccc2c(c1)CCC2C(C)C(=O)O` (stereo unspecified) is lower in EC50: > 10000 nM for the first, 1000 nM for the second.

`CC[C@@H](C(=O)O)[C@H]1CCc2cc(OCCc3nc(-c4ccc(Cl)c(Cl)c4)oc3C)ccc21` and `CC[C@H](C(=O)O)[C@@H]1CCc2cc(OCCc3nc(-c4ccc(Cl)c(Cl)c4)oc3C)ccc21` are within 1.5-fold of each other in EC50: 63 nM for the first, 57 nM for the second.

`CCCCc1ccc(-c2nc(CCOc3ccc4c(c3)CCC4C(CC)C(=O)O)c(C)o2)cc1` (stereo unspecified) and `CCC(C(=O)O)C1CCc2cc(OCCc3nc(-c4ccc(C(C)C)cc4)oc3C)ccc21` (stereo unspecified) are within 1.5-fold of each other in EC50: 82 nM for the first, 119 nM for the second.

Compared with `CCC(C(=O)O)C1CCc2cc(OCCc3nc(-c4ccc(C)c(C)c4)oc3C)ccc21` (stereo unspecified), `CCC(C(=O)O)C1CCc2cc(OCCc3nc(-c4cccc(F)c4)oc3C)ccc21` (stereo unspecified) is 8.8-fold higher in EC50: 38 nM for the first, 336 nM for the second.

First: CCC(C(=O)O)C1CCc2cc(OCCc3nc(-c4ccc5ccccc5c4)oc3C)ccc21 (stereo unspecified)
Second: CCC(C(=O)O)C1CCc2cc(OCCc3nc(-c4cccc5ccccc45)oc3C)ccc21 (stereo unspecified)
The EC50 of the first is 4.3-fold lower: 104 nM for the first, 451 nM for the second.

`CCC(C(=O)O)C1CCc2cc(OCCc3nc(-c4c(F)cccc4F)oc3C)ccc21` (stereo unspecified) and `CCC(C(=O)O)C1CCc2cc(OCCc3nc(-c4ccccc4C)oc3C)ccc21` (stereo unspecified) are within 1.5-fold of each other in EC50: 523 nM for the first, 637 nM for the second.

Going from `CCC(C(=O)O)C1CCc2cc(OCCc3nc(COc4ccc(Cl)cc4)oc3C)ccc21` (stereo unspecified) to `CCC(C(=O)O)C1CCc2cc(OCCc3nc(Cc4ccccc4)oc3C)ccc21` (stereo unspecified), the EC50 rises from 53 nM to 718 nM (14-fold). The first is the more potent here.

First: CCC(C(=O)O)C1CCc2cc(OCCc3nc(-c4cc(C(F)(F)F)cc(C(F)(F)F)c4)oc3C)ccc21 (stereo unspecified)
Second: CCC(C(=O)O)C1CCc2cc(OCCc3nc(-c4ccc(C(F)(F)F)cc4)oc3C)ccc21 (stereo unspecified)
The EC50 of the first is 20-fold higher: 1170 nM for the first, 58 nM for the second.

Compound `CCC(C(=O)O)C1CCc2cc(OCc3nc(-c4ccccc4)oc3C(F)(F)F)ccc21` (stereo unspecified) has an EC50 of 1000 nM.

target: T2, Peroxisome proliferator-activated receptor gamma (Homo sapiens, UniProt P37231); assay: Activity against PPAR gamma in human by FRET assay
T2 sequence (P37231 whole entry): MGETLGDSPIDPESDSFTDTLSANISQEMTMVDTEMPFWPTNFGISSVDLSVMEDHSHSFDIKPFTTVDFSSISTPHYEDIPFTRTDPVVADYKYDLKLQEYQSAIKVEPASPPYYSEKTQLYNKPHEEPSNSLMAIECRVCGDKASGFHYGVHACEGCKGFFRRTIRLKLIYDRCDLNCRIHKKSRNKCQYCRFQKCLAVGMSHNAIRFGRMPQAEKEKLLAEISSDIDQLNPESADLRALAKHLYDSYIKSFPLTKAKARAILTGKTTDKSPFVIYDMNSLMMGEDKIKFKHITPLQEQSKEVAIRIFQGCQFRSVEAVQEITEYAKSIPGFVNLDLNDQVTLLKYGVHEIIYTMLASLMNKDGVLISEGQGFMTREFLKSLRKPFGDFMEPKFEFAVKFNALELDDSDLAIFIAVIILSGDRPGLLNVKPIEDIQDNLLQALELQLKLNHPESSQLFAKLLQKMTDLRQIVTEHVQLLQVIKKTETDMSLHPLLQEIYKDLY

First: CCc1oc(-c2ccccc2)nc1CCOc1ccc2c(c1)CCC2C(CC)C(=O)O (stereo unspecified)
Second: CC[C@H](C(=O)O)[C@H]1CCc2cc(OCCc3nc(-c4ccccc4)oc3C)ccc21
The EC50 of the first is 2.4-fold higher: 46 nM for the first, 19 nM for the second. The second is the more potent here.

`CCC(C(=O)O)C1CCc2cc(OCCn3nc(-c4ccccc4)c4ccccc4c3=O)ccc21` (stereo unspecified) and `CCC(C(=O)O)C1CCc2cc(OCc3ccc(-c4nc(-c5ccccc5)oc4C)cc3)ccc21` (stereo unspecified) cannot be ordered by EC50: > 10000 nM for the first, > 10000 nM for the second.

First: CC[C@H](C(=O)O)[C@@H]1CCc2cc(OCCc3nc(-c4ccc(F)cc4)oc3C)ccc21
Second: CC[C@@H](C(=O)O)[C@H]1CCc2cc(OCCc3nc(-c4ccc(F)cc4)oc3C)ccc21
The EC50 of the first is lower: 46 nM for the first, > 10000 nM for the second. The first is the more potent here.

Going from `CC[C@H](C(=O)O)[C@H]1CCc2cc(OCCc3nc(-c4ccc(C)cc4)oc3C)ccc21` to `CCC(C(=O)O)C1CCc2cc(OCCc3nc(-c4ccc(Cl)cc4)oc3C)ccc21` (stereo unspecified), the EC50 rises from 83 nM to 206 nM (2.5-fold). The first is the more potent here.

Compared with `CCC(C(=O)O)C1CCc2cc(OCCc3nc(-c4cc5ccccc5s4)oc3C)ccc21` (stereo unspecified), `CC[C@@H](C(=O)O)[C@H]1CCc2cc(OCCc3nc(-c4ccccc4)oc3C)ccc21` is 16-fold higher in EC50: 37 nM for the first, 605 nM for the second. The first is the more potent here.

Compared with `CCC(C(=O)O)C1CCc2cc(OCCc3nc(-c4ccccc4)oc3C)c(Cl)cc21` (stereo unspecified), `CC[C@@H](C(=O)O)[C@@H]1CCc2cc(OCCc3nc(-c4ccccc4)oc3C)ccc21` is 3.1-fold lower in EC50: 294 nM for the first, 95 nM for the second.

Going from `CCC(C(=O)O)C1CCc2cc(OCCc3nc(-c4ccccc4)oc3C)c(-c3ccccc3)cc21` (stereo unspecified) to `CCC(C(=O)O)C1CCc2cc(OCCc3nc(-c4ccc(-c5ccccc5)cc4)oc3C)ccc21` (stereo unspecified), the EC50 falls from 290 nM to 43 nM (6.7-fold).

`CCC(C(=O)O)C1CCc2cc(OCCNC(=O)c3ccccc3)ccc21` (stereo unspecified) and `CCC(C(=O)O)C1CCc2cc(OCCNC(=O)Nc3ccc(C)cc3)ccc21` (stereo unspecified) cannot be ordered by EC50: > 10000 nM for the first, > 10000 nM for the second.

First: CCC(C(=O)O)C1CCc2cc(OCCc3nc(-c4ccccc4)oc3C(C)C)ccc21 (stereo unspecified)
Second: Cc1oc(-c2ccccc2)nc1CCOc1ccc2c(c1)CCC2C(C)C(=O)O (stereo unspecified)
The EC50 of the first is 3.3-fold higher: 347 nM for the first, 104 nM for the second. The second is the more potent here.

Going from `CC[C@@H](C(=O)O)[C@H]1CCc2cc(OCCc3nc(-c4ccc(Cl)c(Cl)c4)oc3C)ccc21` to `CC[C@H](C(=O)O)[C@@H]1CCc2cc(OCCc3nc(-c4ccc(Cl)c(Cl)c4)oc3C)ccc21`, the EC50 falls from 225 nM to 46 nM (4.9-fold). The second is the more potent here.

`CCCCc1ccc(-c2nc(CCOc3ccc4c(c3)CCC4C(CC)C(=O)O)c(C)o2)cc1` (stereo unspecified) and `CCC(C(=O)O)C1CCc2cc(OCCc3nc(-c4ccc(C(C)C)cc4)oc3C)ccc21` (stereo unspecified) are within 1.5-fold of each other in EC50: 16 nM for the first, 22 nM for the second.

Going from `CCC(C(=O)O)C1CCc2cc(OCCc3nc(-c4ccc(C)c(C)c4)oc3C)ccc21` (stereo unspecified) to `CCC(C(=O)O)C1CCc2cc(OCCc3nc(-c4cccc(F)c4)oc3C)ccc21` (stereo unspecified), the EC50 rises from 32 nM to 61 nM (1.9-fold).

Going from `CCC(C(=O)O)C1CCc2cc(OCCc3nc(-c4ccc5ccccc5c4)oc3C)ccc21` (stereo unspecified) to `CCC(C(=O)O)C1CCc2cc(OCCc3nc(-c4cccc5ccccc45)oc3C)ccc21` (stereo unspecified), the EC50 rises from 16 nM to 113 nM (7.1-fold). The first is the more potent here.

Going from `CCC(C(=O)O)C1CCc2cc(OCCc3nc(-c4c(F)cccc4F)oc3C)ccc21` (stereo unspecified) to `CCC(C(=O)O)C1CCc2cc(OCCc3nc(-c4ccccc4C)oc3C)ccc21` (stereo unspecified), the EC50 falls from 368 nM to 153 nM (2.4-fold). The second is the more potent here.

Going from `CCC(C(=O)O)C1CCc2cc(OCCc3nc(COc4ccc(Cl)cc4)oc3C)ccc21` (stereo unspecified) to `CCC(C(=O)O)C1CCc2cc(OCCc3nc(Cc4ccccc4)oc3C)ccc21` (stereo unspecified), the EC50 rises from 104 nM to 330 nM (3.2-fold).

`CCC(C(=O)O)C1CCc2cc(OCCc3nc(-c4cc(C(F)(F)F)cc(C(F)(F)F)c4)oc3C)ccc21` (stereo unspecified) and `CCC(C(=O)O)C1CCc2cc(OCCc3nc(-c4ccc(C(F)(F)F)cc4)oc3C)ccc21` (stereo unspecified) are within 1.5-fold of each other in EC50: 247 nM for the first, 205 nM for the second.

With `CCC(C(=O)O)C1CCc2cc(OCc3nc(-c4ccccc4)oc3C(F)(F)F)ccc21` (stereo unspecified) the EC50 was > 10000 nM.

From ChEMBL document CHEMBL1147759, “Substituted indanylacetic acids as PPAR-alpha-gamma activators” (Bioorg Med Chem Lett, 2006)
